Results taken from ChEMBL document CHEMBL4308879, “Seco-4-methyl-DCK derivatives as potent chemosensitizers” (Bioorg Med Chem Lett, 2019).

Assays:
[1] = Cytotoxicity against HOSEC assessed as survival at 10 uM after 48 hrs by MTT assay relative to control; conditions: human, HOSEC cells; read-out: Survival
In short: (§1)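 Survival ratio (%) determined from the surviving fraction after treatment. Reported as mean of three independent experiments.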

[2] = Cytotoxicity against HUVEC assessed as survival at 10 uM after 48 hrs by MTT assay relative to control; format: cell-based; conditions: human, HUVEC cells; read-out: Survival; in short: as §1
[3] = Cytotoxicity against human T29 cells assessed as survival at 10 uM after 48 hrs by MTT assay relative to control; format: cell-based; conditions: read-out: Survival; in short: as §1
[4] = Cytotoxicity against human A2780/TAX cells assessed as survival at 10 uM after 48 hrs by MTT assay relative to control; format: cell-based, A2780/Taxol; conditions: read-out: Survival; in short: as §1
A2780/Taxol = assay: Reversal ratio of IC50 for paclitaxel-induced cytotoxicity against human A2780/TAX cells in absence of compound to IC50 paclitaxel-induced cytotoxicity against human A2780/TAX cells in presence of compound; format: functional
KB = assay: Cytotoxicity against human KB cells after 48 hrs by MTT assay; format: functional, cell-based
[5] = Resistance ratio of IC50 for human KBV cells to IC50 for human KB cells; format: functional
[6] = Cytotoxicity against human A2780/CDDP cells assessed as survival at 10 uM after 48 hrs by MTT assay relative to control; format: cell-based; conditions: read-out: Survival; in short: as §1
[7] = Cytotoxicity against human KBV cells assessed as survival at 10 uM after 48 hrs by MTT assay relative to control; format: cell-based; conditions: read-out: Survival; in short: as §1
[8] = Reversal ratio of IC50 for cisplatin-induced cytotoxicity against human A2780/CDDP cells in absence of compound to IC50 for cisplatin-induced cytotoxicity against human A2780/CDDP cells in presence of compound; format: functional
[9] = Reversal ratio of IC50 for vincristine-induced cytotoxicity against human KBV cells in absence of compound to IC50 for vincristine-induced cytotoxicity against human KBV cells in presence of compound; format: functional

COc1ccc(C(=O)OCc2c(OC(C)C)ccc3c(C)cc(=O)oc23)cc1OC
viability at 48 h, 10 µM [1]: 107%
viability at 48 h, 10 µM [2]: 84.2%
viability at 48 h, 10 µM [3]: 101%
viability at 48 h, 10 µM [4]: 102%
Ratio IC50 (A2780/Taxol): 197

CCOc1ccc2c(C)cc(=O)oc2c1COC(=O)c1ccc(OC)c(OC)c1
viability at 48 h, 10 µM [1]: 72%
viability at 48 h, 10 µM [2]: 83.4%
viability at 48 h, 10 µM [3]: 86.1%
viability at 48 h, 10 µM [4]: 83.1%
Ratio IC50 (A2780/Taxol): 101

Cc1cc(=O)oc2c(COC(=O)c3cccc(N(C)C)c3)c(OC(C)C)ccc12
viability at 48 h, 10 µM [1]: 76%
viability at 48 h, 10 µM [2]: 84.8%
viability at 48 h, 10 µM [3]: 90.8%
viability at 48 h, 10 µM [4]: 102%
Ratio IC50 (A2780/Taxol): 86

CC[C@]1(O)C[C@H]2CN(CCc3c([nH]c4ccccc34)[C@@](C(=O)OC)(c3cc4c(cc3OC)N(C=O)[C@H]3[C@@](O)(C(=O)OC)[C@H](OC(C)=O)[C@]5(CC)C=CCN6CC[C@]43[C@@H]65)C2)C1 [VINCRISTINE]
IC50 (KB): 0.21 nM
Ratio IC50 [5]: 3173

CCOc1ccc2c(C)cc(=O)oc2c1COC(=O)c1cccc(N(C)C)c1
viability at 48 h, 10 µM [1]: 97.2%
viability at 48 h, 10 µM [2]: 96.3%
viability at 48 h, 10 µM [3]: 106%
viability at 48 h, 10 µM [4]: 97%
viability at 48 h, 10 µM [6]: 117%
viability at 48 h, 10 µM [7]: 104%
Ratio IC50 (A2780/Taxol): 224
Ratio IC50 [8]: 0.83
Ratio IC50 [9]: 314

CCOc1ccc2c(C)cc(=O)oc2c1COC(=O)CCc1ccc(OC)cc1
viability at 48 h, 10 µM [1]: 73.5%
viability at 48 h, 10 µM [2]: 85%
viability at 48 h, 10 µM [3]: 91.3%
viability at 48 h, 10 µM [4]: 101%
Ratio IC50 (A2780/Taxol): 6

CCCc1ccc(C(=O)OCc2c(OCC)ccc3c(C)cc(=O)oc23)cc1
viability at 48 h, 10 µM [1]: 76%
viability at 48 h, 10 µM [2]: 78.4%
viability at 48 h, 10 µM [3]: 97.2%
viability at 48 h, 10 µM [4]: 84%
Ratio IC50 (A2780/Taxol): 54

CCOc1ccc2c(C)cc(=O)oc2c1COC(=O)/C=C/c1ccc(OC)cc1
viability at 48 h, 10 µM [1]: 84.9%
viability at 48 h, 10 µM [2]: 93.8%
viability at 48 h, 10 µM [3]: 98.9%
viability at 48 h, 10 µM [4]: 83.6%
viability at 48 h, 10 µM [6]: 123%
viability at 48 h, 10 µM [7]: 105%
Ratio IC50 (A2780/Taxol): 735
Ratio IC50 [8]: 0.76
Ratio IC50 [9]: 793

CCOc1ccc2c(C)cc(=O)oc2c1COC(=O)c1ccc(C(C)(C)C)cc1
viability at 48 h, 10 µM [1]: 79.8%
viability at 48 h, 10 µM [2]: 76%
viability at 48 h, 10 µM [3]: 87.1%
viability at 48 h, 10 µM [4]: 95.1%
Ratio IC50 (A2780/Taxol): 158

Cc1cc(=O)oc2c(COC(=O)c3ccc(C(C)(C)C)cc3)c(OC(C)C)ccc12
viability at 48 h, 10 µM [1]: 90.6%
viability at 48 h, 10 µM [2]: 83.7%
viability at 48 h, 10 µM [3]: 96%
viability at 48 h, 10 µM [4]: 104%
Ratio IC50 (A2780/Taxol): 72

CCOc1ccc2c(C)cc(=O)oc2c1COC(=O)/C=C/c1ccccc1
viability at 48 h, 10 µM [1]: 92.2%
viability at 48 h, 10 µM [2]: 84.7%
viability at 48 h, 10 µM [3]: 98.7%
viability at 48 h, 10 µM [4]: 98.9%
Ratio IC50 (A2780/Taxol): 97

CCOc1ccc2c(C)cc(=O)oc2c1COC(=O)c1cc(OC)c(OC)cc1OC
viability at 48 h, 10 µM [1]: 78.2%
viability at 48 h, 10 µM [2]: 88.8%
viability at 48 h, 10 µM [3]: 89.5%
viability at 48 h, 10 µM [4]: 84.1%
Ratio IC50 (A2780/Taxol): 47

CCOc1ccc2c(C)cc(=O)oc2c1COC(=O)c1c(F)cccc1F
viability at 48 h, 10 µM [1]: 78.2%
viability at 48 h, 10 µM [2]: 86.3%
viability at 48 h, 10 µM [3]: 94.6%
viability at 48 h, 10 µM [4]: 101%
Ratio IC50 (A2780/Taxol): 72

CCOc1ccc2c(C)cc(=O)oc2c1COC(=O)c1cccc(OC)c1
viability at 48 h, 10 µM [1]: 68.4%
viability at 48 h, 10 µM [2]: 79.8%
viability at 48 h, 10 µM [3]: 83.4%
viability at 48 h, 10 µM [4]: 76.5%
Ratio IC50 (A2780/Taxol): 56

Cc1ccc(C(=O)OCc2c(OC(C)C)ccc3c(C)cc(=O)oc23)cc1
viability at 48 h, 10 µM [1]: 79.8%
viability at 48 h, 10 µM [2]: 75.6%
viability at 48 h, 10 µM [3]: 91.2%
viability at 48 h, 10 µM [4]: 95.2%
Ratio IC50 (A2780/Taxol): 95

COc1cc(OC)c(C(=O)OCc2c(OC(C)C)ccc3c(C)cc(=O)oc23)cc1OC
viability at 48 h, 10 µM [1]: 86.3%
viability at 48 h, 10 µM [2]: 72.7%
viability at 48 h, 10 µM [3]: 90.9%
viability at 48 h, 10 µM [4]: 106%
Ratio IC50 (A2780/Taxol): 161

Cc1cc(=O)oc2c(COC(=O)c3ccc(F)cc3)c(OC(C)C)ccc12
viability at 48 h, 10 µM [1]: 70.5%
viability at 48 h, 10 µM [2]: 79.7%
viability at 48 h, 10 µM [3]: 85.3%
viability at 48 h, 10 µM [4]: 102%
Ratio IC50 (A2780/Taxol): 93

COc1cc(C(=O)OCc2c(OC(C)C)ccc3c(C)cc(=O)oc23)cc(OC)c1OC
viability at 48 h, 10 µM [1]: 61.7%
viability at 48 h, 10 µM [2]: 73.1%
viability at 48 h, 10 µM [3]: 81.5%
viability at 48 h, 10 µM [4]: 94.6%
viability at 48 h, 10 µM [6]: 65.5%
viability at 48 h, 10 µM [7]: 96.1%
Ratio IC50 (A2780/Taxol): 354
Ratio IC50 [8]: 0.86
Ratio IC50 [9]: 134

CCCc1ccc(C(=O)OCc2c(OC(C)C)ccc3c(C)cc(=O)oc23)cc1
viability at 48 h, 10 µM [1]: 87.5%
viability at 48 h, 10 µM [2]: 82.2%
viability at 48 h, 10 µM [3]: 92.7%
viability at 48 h, 10 µM [4]: 101%
Ratio IC50 (A2780/Taxol): 45

Cc1cc(=O)oc2c(COC(=O)/C=C/c3ccccc3)c(OC(C)C)ccc12
viability at 48 h, 10 µM [1]: 105%
viability at 48 h, 10 µM [2]: 95.9%
viability at 48 h, 10 µM [3]: 104%
viability at 48 h, 10 µM [4]: 103%
Ratio IC50 (A2780/Taxol): 32

CCOc1ccc2c(C)cc(=O)oc2c1COC(=O)c1cc(OC)c(OC)c(OC)c1
viability at 48 h, 10 µM [1]: 86.7%
viability at 48 h, 10 µM [2]: 99.7%
viability at 48 h, 10 µM [3]: 103%
viability at 48 h, 10 µM [4]: 97.6%
Ratio IC50 (A2780/Taxol): 51

CCOc1ccc2c(C)cc(=O)oc2c1COC(=O)c1ccc(C)cc1
viability at 48 h, 10 µM [1]: 64.7%
viability at 48 h, 10 µM [2]: 77.1%
viability at 48 h, 10 µM [3]: 86.1%
viability at 48 h, 10 µM [4]: 95.8%
Ratio IC50 (A2780/Taxol): 26

COc1ccc(/C=C/C(=O)OCc2c(OC(C)C)ccc3c(C)cc(=O)oc23)cc1
viability at 48 h, 10 µM [1]: 93.6%
viability at 48 h, 10 µM [2]: 98.9%
viability at 48 h, 10 µM [3]: 90.4%
viability at 48 h, 10 µM [4]: 98.1%
viability at 48 h, 10 µM [6]: 131%
viability at 48 h, 10 µM [7]: 108%
Ratio IC50 (A2780/Taxol): 496
Ratio IC50 [8]: 0.78
Ratio IC50 [9]: 1257

CCOc1ccc2c(C)cc(=O)oc2c1COC(=O)/C=C/c1ccc(Cl)cc1
viability at 48 h, 10 µM [1]: 90.7%
viability at 48 h, 10 µM [2]: 101%
viability at 48 h, 10 µM [3]: 106%
viability at 48 h, 10 µM [4]: 102%
Ratio IC50 (A2780/Taxol): 14

CCOc1ccc2c(C)cc(=O)oc2c1COC(=O)c1ccc(Cl)c([N+](=O)[O-])c1
viability at 48 h, 10 µM [1]: 50.1%
viability at 48 h, 10 µM [2]: 81%
viability at 48 h, 10 µM [3]: 72.6%
viability at 48 h, 10 µM [4]: 78.7%
Ratio IC50 (A2780/Taxol): 31

CCOc1ccc2c(C)cc(=O)oc2c1COC(=O)c1ccc(F)cc1
viability at 48 h, 10 µM [1]: 78.3%
viability at 48 h, 10 µM [2]: 87.2%
viability at 48 h, 10 µM [3]: 88.6%
viability at 48 h, 10 µM [4]: 93.4%
Ratio IC50 (A2780/Taxol): 61

Cc1cc(=O)oc2c(CO)c(OC(C)C)ccc12
viability at 48 h, 10 µM [1]: 80.2%
viability at 48 h, 10 µM [2]: 84.7%
viability at 48 h, 10 µM [3]: 88.6%
viability at 48 h, 10 µM [4]: 94.6%
